Ends that are not written are not given here.
What was measured:
MDA-MB-231 cells [1] = test: qPCR gene expression; type: cell-based; settings: for expression of NANOG target genes (FABP5, POSTN, NRP2, PIN1, TAGLN) / expression of epithelial cell markers cytokeratin 18 and 19 (KRT18 and KRT19): MDA-MB-231, 7 days of treatment, n=3; for expression of NANOG target genes (FABP5, POSTN, NRP2, PIN1, TAGLN): compared to vehicle or aScr-pep
Procedure, shortened: (§1)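 Cells were treated for 7 days with test peptide, cytosolic-tail peptide alone, scrambled peptide or vehicle, then analysed by real-time qPCR for NANOG-regulated and keratin genes. CT values were normalized to GAPDH, and dissociation curves checked primer fidelity. n=3 independent experiments, each in technical triplicate; one-way ANOVA.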

NANOG = NANOG (Homo sapiens, UniProt Q9H9S0); test: Surface plasmon resonance; type: binding
Procedure, shortened: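 Purified active NANOG at 50 μg/mL in 10 mM sodium acetate pH 4.5 was amine-coupled (EDC/NHS, ethanolamine block) to a CM5 chip, targeting 5000 RU, with an unmodified reference cell. Runs used Biacore S200 at 25°C, 1% DMSO/1x PBS-P+ at 30 μL/min. Peptide series: ≥5 concentrations, 100 nM–100 μM, plus repeat and zero. Association 180 s, dissociation 600 s, glycine pH 2.5 regeneration. KD by 1:1 Langmuir kinetics.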

FAK = FAK (Homo sapiens, UniProt Q05397); test: Surface plasmon resonance; type: binding
Procedure, shortened: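 Biacore S200 at 25°C, with running buffer 1% DMSO/1x PBS-P+ (filtered, degassed) at 30 μL/min. FAK at 20 μg/mL in 10 mM sodium acetate pH 5.0 was amine-coupled to a CM5 chip, targeting 5000 RU, with unmodified flow cell 1 as reference. Peptide analyte: ≥5 concentrations (100 nM–100 μM) plus a repeat and a blank, multi-cycle. Association 180 s, dissociation 600 s. Regeneration with 10 mM glycine pH 2.5 for 30 s. KD from 1:1 Langmuir fit.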

HCC70 cells [2] = test: qPCR gene expression; type: cell-based; settings: HCC70, 10 μM, 7 day treatment, compared to aScr-pep
Procedure, shortened: as §1

[3] = test system: MDA-MB-231 luciferase-expressing tumors; type: in vivo, NSG mice; settings: endpoint tumors
Procedure, shortened: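 MDA-MB-231 cells were made luciferase-expressing by lentivirus and puromycin-selected. 1×10⁶ cells went into the right subcutaneous flank of 6-week-old female NSG mice. At palpability, mice were randomized to 50 μl intratumoral 0.1 mM peptide or vehicle (1% DMSO) every other day for 20 days. Weekly IVIS: D-luciferin 150 mg/kg IP under isoflurane, total flux. Excised tumors were fixed 3 days in 4% PFA, then sectioned and stained (H&E: 7–8 mice/group; IF: 3–4 mice/group, 3 images/mouse). One-way ANOVA.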

MCF7 = test: Tumorsphere-initiation frequency, extreme limiting-dilution assay; type: cell-based; settings: MCF7 luminal breast cancer cell line, ELDA, aScr-pep vs aCx26-pep
Procedure, shortened: (§2)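 Cells were treated with vehicle, Antp alone, Antp-tagged scrambled peptide or test peptide. They were plated in duplicate rows at serial dilutions of 1–20 cells/well, one 96-well plate per condition. Medium was serum-free DMEM with 20 ng/ml bFGF, 10 ng/ml EGF, 2% B27 and 10 μg/ml insulin. After 2 weeks, wells were scored sphere-positive or negative by phase-contrast microscopy. Stem-cell frequency was computed by extreme limiting dilution analysis.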

[4] = test system: MCF7 luminal breast cancer cells; test: qPCR gene expression; type: cell-based; settings: MCF7, 7 days of treatment, n=3
Procedure, shortened: as §1

MDA-MB-231 cells [5] = test: CellTiter-Glo proliferation; type: cell-based; settings: MDA-MB-231, increasing concentrations, 72 h
Procedure, shortened: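 MDA-MB-231 cells, grown in DMEM with 1 mM sodium pyruvate and 10% heat-inactivated FCS at 37°C and 5% CO₂, were seeded at 1,000 cells/well. They were exposed for 72 h to Antp peptide alone, test peptide or vehicle (1% DMSO in PBS). Cells were lysed with CellTiter-Glo at day 0 and at 72 h, shaken 10 min in the dark, and luminescence was read. Fold change = 72 h value / day 0 value per group.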

MDA-MB-468 = test: Tumorsphere-initiation frequency, extreme limiting-dilution assay; type: cell-based; settings: MDA-MB-468, ELDA, compared to aScr-pep
Procedure, shortened: as §2

MDA-MB-231 = test: as above; type: cell-based; settings: MDA-MB-231, ELDA, compared to aScr-pep
Procedure, shortened: as §2

HCC70 cells [6] = test: Subcellular fractionation and immunoblotting for FAK and NANOG; type: cell-based; settings: HCC70, 10 μM, 48 h, immunoblot
Procedure, shortened: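 15×10⁶ HCC70 cells per 15 cm dish were treated 48 h with 10 μM peptide or 1% DMSO vehicle. A commercial kit gave membrane, cytoplasmic and nuclear fractions. 25 μg per fraction was run on 12% SDS-PAGE and transferred to PVDF. Blots were probed for FAK and NANOG, with HRP secondary 3 h at room temperature. Rhodamine anti-actin and Lamin A/C served as loading controls.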

HCC70 = test: Tumorsphere-initiation frequency, extreme limiting-dilution assay; type: cell-based; settings: HCC70, ELDA, compared to aScr-pep
Procedure, shortened: as §2

[7] = SPR, 25°C, 1% DMSO/1x PBS-P+, 1:1 Langmuir, range given in words
[8] = immunofluorescence, 3–4 mice per group
[9] = MDA-MB-231, 10 μM, 7 day treatment, compared to aScr-pep

Sequence of NANOG (Q9H9S0 whole entry): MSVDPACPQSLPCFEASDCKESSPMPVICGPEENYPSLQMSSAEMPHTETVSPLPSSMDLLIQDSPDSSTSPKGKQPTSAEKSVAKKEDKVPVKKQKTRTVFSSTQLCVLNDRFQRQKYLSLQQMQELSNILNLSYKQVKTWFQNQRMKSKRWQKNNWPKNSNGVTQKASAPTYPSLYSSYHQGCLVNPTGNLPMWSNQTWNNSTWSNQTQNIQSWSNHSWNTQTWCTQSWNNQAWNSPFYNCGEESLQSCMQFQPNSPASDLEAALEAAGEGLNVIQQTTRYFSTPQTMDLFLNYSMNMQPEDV
Sequence of FAK (Q05397 whole entry): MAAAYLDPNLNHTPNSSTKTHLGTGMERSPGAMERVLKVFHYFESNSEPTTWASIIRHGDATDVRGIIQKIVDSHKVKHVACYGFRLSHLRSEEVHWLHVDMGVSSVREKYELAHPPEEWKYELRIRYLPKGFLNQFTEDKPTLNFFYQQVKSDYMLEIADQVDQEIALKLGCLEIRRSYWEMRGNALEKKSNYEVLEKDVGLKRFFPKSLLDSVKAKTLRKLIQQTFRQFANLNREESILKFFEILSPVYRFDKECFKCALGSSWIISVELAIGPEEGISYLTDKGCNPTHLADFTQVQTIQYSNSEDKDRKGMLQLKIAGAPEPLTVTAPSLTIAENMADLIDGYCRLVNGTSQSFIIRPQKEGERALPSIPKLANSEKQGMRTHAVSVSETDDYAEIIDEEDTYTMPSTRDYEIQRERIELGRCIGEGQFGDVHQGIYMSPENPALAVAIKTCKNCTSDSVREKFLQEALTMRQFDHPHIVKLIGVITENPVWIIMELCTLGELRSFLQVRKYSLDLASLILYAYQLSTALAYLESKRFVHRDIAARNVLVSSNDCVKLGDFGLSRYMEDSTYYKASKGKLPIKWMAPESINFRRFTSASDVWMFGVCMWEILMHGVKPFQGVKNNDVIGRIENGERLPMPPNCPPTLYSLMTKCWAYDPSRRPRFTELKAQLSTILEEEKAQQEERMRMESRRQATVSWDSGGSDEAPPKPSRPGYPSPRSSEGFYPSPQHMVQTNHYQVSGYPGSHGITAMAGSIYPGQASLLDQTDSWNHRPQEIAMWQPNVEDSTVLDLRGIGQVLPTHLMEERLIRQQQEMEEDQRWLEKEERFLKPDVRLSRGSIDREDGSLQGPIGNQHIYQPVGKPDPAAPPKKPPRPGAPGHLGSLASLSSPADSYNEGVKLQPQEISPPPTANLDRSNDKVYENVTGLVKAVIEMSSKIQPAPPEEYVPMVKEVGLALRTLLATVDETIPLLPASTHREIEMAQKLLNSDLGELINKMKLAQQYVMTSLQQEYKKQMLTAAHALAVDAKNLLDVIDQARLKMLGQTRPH

For “Cx26 cytosolic tail: peptide fragment of the Cx26 cytosolic (C-terminal) tail, 11 amino acids (RYCSGKSKKPV-NH2)”, which “expression of NANOG target genes (FABP5, POSTN, NRP2, PIN1, TAGLN)” value (MDA-MB-231 cells [1]) is on record?
Its value is “no significant differences”.

And the “expression of epithelial cell markers cytokeratin 18 and 19 (KRT18 and KRT19)” value (MDA-MB-231 cells [1])?
Its value is “no significant differences”.

And the “dissociation constant (KD) with NANOG” value (NANOG; [7])?
The value was “nanomolar”.

What about the “dissociation constant (KD) with FAK” value (FAK; [7]) of the same substance?
The value was “micromolar”.

For RYCSG, which “binding to NANOG by SPR (result in words)” value (NANOG) is on record?
The value was “sufficient for binding”.

What about the “binding to FAK by SPR (result in words)” value (FAK) of the same substance?
The value was “sufficient for binding”.

What does the source list for “aCx26-pep: peptide containing the Cx26 cytosolic tail sequence tagged with an antennapedia (Antp) leader sequence (RQIKIWFQNRRMKWKKRYCSGKSKKPV-NH2)”?
Oct4 mRNA levels (HCC70 cells [2]): significant decrease; Sox2 levels (HCC70 cells [2]): did not observe a change; Ki67 staining (proliferation marker) [3, 8]: decreased; cleaved caspase 3 staining [3, 8]: increased; vimentin staining (EMT marker) [3, 8]: decreased; percent tumor viability (H&E) ([3]; vs vehicle or aScr-pep, 7–8 mice per group): significantly decreased; Oct4 mRNA levels (MDA-MB-231 cells [1]; [9]): significant decrease; Sox2 levels (MDA-MB-231 cells [1]; [9]): did not observe a change; expression of NANOG target genes (FABP5, POSTN, NRP2, PIN1, TAGLN) (MDA-MB-231 cells [1]): significantly decreased; expression of epithelial cell markers cytokeratin 18 and 19 (KRT18 and KRT19) (MDA-MB-231 cells [1]): significantly increased; tumorsphere frequency (MCF7): no significant difference; NANOG target gene expression [4]: did not significantly change; cytokeratin gene expression [4]: did not significantly change; cell proliferation (CellTiter-Glo) (MDA-MB-231 cells [5]): not significantly affected; binding to NANOG by SPR (result in words) (NANOG): did not significantly alter; binding to FAK by SPR (result in words) (FAK): did not significantly alter; tumorsphere frequency (MDA-MB-468): significantly decreased; tumorsphere frequency (MDA-MB-231): significantly decreased; FAK level in the nuclear fraction (HCC70 cells [6]): dramatic decreases; NANOG level in the nuclear fraction (HCC70 cells [6]): dramatic decreases; tumorsphere frequency (HCC70): significantly decreased
